Source: ChEMBL document CHEMBL1131473, “A novel class of orally active non-peptide bradykinin B2 receptor antagonists. 1. Construction of the basic framework” (J Med Chem, 1998)

How the values were obtained:
[1] = Compound at a dose of 10 mg/kg was orally administered to rats and Area under curve was reported; format: ADME, organism-based; set-up: dose 10 mg/kg, route oral; conditions: rat, in vivo, po
In short: (§1)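 Male Sprague-Dawley rats (3), starved overnight, given compound orally in 0.5% methocel (0.5 mL/100 g). Femoral-artery blood sampled at 0, 0.5, 1, 2, 4 and 6 h. Intravenous arm used a DMSO solution into the femoral vein, sampled 0 min–6 h. Plasma extracted with CHCl3, dried, reconstituted in MeOH and quantified by HPLC peak area against spiked time-0 plasma standards.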

[2] = target: T1, B2 bradykinin receptor (Cavia porcellus, UniProt O70526); experiment: In vitro for inhibition of specific binding of [3H]BK (0.06 nM) to bradykinin receptor B2 in guinea pig ileum membrane preparations.; format: cell membranes
T1 sequence (O70526 whole entry): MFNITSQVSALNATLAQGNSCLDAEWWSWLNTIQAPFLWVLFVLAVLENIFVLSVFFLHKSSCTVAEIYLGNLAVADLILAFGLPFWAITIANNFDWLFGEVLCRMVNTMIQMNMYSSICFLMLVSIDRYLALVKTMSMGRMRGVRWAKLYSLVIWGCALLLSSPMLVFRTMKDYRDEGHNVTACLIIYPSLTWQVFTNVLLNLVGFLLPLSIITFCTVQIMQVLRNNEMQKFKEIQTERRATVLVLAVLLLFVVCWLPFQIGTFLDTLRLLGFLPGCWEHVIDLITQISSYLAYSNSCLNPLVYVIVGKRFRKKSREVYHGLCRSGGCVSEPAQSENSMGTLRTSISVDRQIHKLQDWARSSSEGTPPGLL
In short: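 Ileal membranes from male Hartley guinea pigs, prepared in TES/1,10-phenanthroline pH 6.8 by 1000g then 100000g spins. Assay buffer held bacitracin, DTT, 1 μM captopril and 0.1% BSA. Membranes (0.2 mg protein/mL) incubated with [3H]BK (final 0.06 nM) and varying compound concentrations for 60 min at room temperature. Bound ligand filtered on GF/B and counted by scintillation; nonspecific binding taken with 1 μM unlabeled BK.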

[3] = Compound at a dose of 10 mg/kg was orally administered to rats and maximum plasma concentration was reported; format: ADME, organism-based; set-up: dose 10 mg/kg, route oral; conditions: rat, po; in short: as §1
[4] = Compound at a dose of 10 mg/kg was orally administered to rats and Half-life value was reported; format: ADME, organism-based; set-up: dose 10 mg/kg, route oral; conditions: rat, in vivo, po; in short: as §1
[5] = Compound at a dose of 10 mg/kg was orally administered to rats and Bioavailability was reported; format: ADME, organism-based; conditions: rat, in vivo, po, read-out: BA; in short: as §1
[6] = tested on: Cavia porcellus; experiment: In vivo functional antagonistic activity against BK-induced bronchoconstriction in guinea pigs at an oral dose of 1 mg/kg.
In short: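 Male Hartley guinea pigs (470-750 g), fasted, anesthetized with pentobarbital (30 mg/kg ip), ventilated, given alcuronium iv and propranolol sc. BK (5 μg/kg iv) raised pulmonary insufflation pressure, measured by modified Konzett–Rössler. Compound in 0.5% methylcellulose, or vehicle, was given by oesophageal cannula. BK was repeated 30 min later. Response expressed as ΔPIP after drug over ΔPIP before drug ×100; Student's t-test vs control.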

Row | IC50 [2] [nM] | Compound | also measured
1 | 8.9 | CCCC(=O)NCC(=O)N(C)c1ccc(Cl)c(COc2cccn3c(Br)c(C)nc23)c1Cl | AUC [1]: 11700 ng·h/mL; Cmax [3]: 9970 ng/mL; half-life [4]: 18 min; bioavailability [5]: 90%; inhibition in vivo at 1 mg/kg [6]: 52.7%
2 | 2.4 | Cc1nc2c(OCc3c(Cl)ccc(N(C)C(=O)CNC(=O)CN(C)C)c3Cl)cccn2c1Br | AUC [1]: 940 ng·h/mL; Cmax [3]: 290 ng/mL; half-life [4]: 18 min; bioavailability [5]: 32.8%; inhibition in vivo at 1 mg/kg [6]: 72.4%
3 | > 100000 | CCOC(=O)c1c(C)nc2c(OCc3c(Cl)cccc3Cl)cccn12 | –
4 | 2100 | Cc1nc2c(OCc3c(Cl)ccc(N(C)S(C)(=O)=O)c3Cl)cccn2c1Br | –
5 | 7600 | C#CCOCc1c(C)nc2c(OCc3c(Cl)cccc3Cl)cccn12 | –
6 | 380 | Cc1nc2c(OCc3c(Cl)ccc(N(C)C(=O)CN)c3Cl)cccn2c1Br | –
7 | 1400 | COC(=O)N(C)c1ccc(Cl)c(COc2cccn3c(Br)c(C)nc23)c1Cl | –
8 | 1500 | Cc1nc2c(OCc3c(F)cccc3Cl)cccn2c1Br | –
9 | 31000 | Clc1cccc(Cl)c1COc1cccn2ccnc12 | –
10 | 7500 | Cc1nc2c(OCc3c(Cl)cccc3Cl)cccn2c1CO | –
11 | 580 | COCC(=O)N(C)c1ccc(Cl)c(COc2cccn3c(Br)c(C)nc23)c1Cl | –
12 | 770 | CC(=O)NC(C)C(=O)N(C)c1ccc(Cl)c(COc2cccn3c(Br)c(C)nc23)c1Cl (stereo not drawn) | –
13 | > 100000 | CC(=O)N(Cc1c(Cl)cccc1Cl)c1cccn2c(Br)c(C)nc12 | –
14 | 16 | CC(=O)NCC(=O)N(C)c1ccc(Cl)c(COc2cccn3c(Br)c(C)nc23)c1Cl | –
15 | 230 | Cc1nc2c(OCc3c(Cl)cccc3Cl)cccn2c1Br | –
16 | > 100000 | Cc1nc2c(COc3c(Cl)cccc3Cl)cccn2c1Br | –
17 | 540 | COc1ccc(Cl)c(COc2cccn3c(Br)c(C)nc23)c1Cl | –
18 | 1800 | CC(=O)Nc1ccc(Cl)c(COc2cccn3c(Br)c(C)nc23)c1Cl | –
19 | > 100000 | Cc1nc2c(C(=O)Nc3c(Cl)cccc3Cl)cccn2c1Br | –
20 | 150 | CCN(C(C)=O)c1ccc(Cl)c(COc2cccn3c(Br)c(C)nc23)c1Cl | –
21 | 410 | CCN(C)c1ccc(Cl)c(COc2cccn3c(Br)c(C)nc23)c1Cl | –
22 | 500 | CC(=O)OCC(=O)N(C)c1ccc(Cl)c(COc2cccn3c(Br)c(C)nc23)c1Cl | –
23 | 490 | Cc1nc2c(OCc3c(Cl)ccc(Cl)c3Cl)cccn2c1Br | –
24 | 72 | CCC(=O)N(C)c1ccc(Cl)c(COc2cccn3c(Br)c(C)nc23)c1Cl | –
25 | 4500 | Cc1cn2cccc(OCc3c(Cl)cccc3Cl)c2n1 | –

Row | IC50 [2] [nM] | Compound | also measured
26 | 420 | CC(=O)N(C)c1c(Cl)cc(Cl)c(COc2cccn3c(Br)c(C)nc23)c1Cl | –
27 | 42 | Cc1nc2c(OCc3c(Cl)ccc([N+](=O)[O-])c3Cl)cccn2c1Br | –
28 | 200 | Cc1nc2c(OCc3c(Cl)cccc3Cl)cccn2c1Cl | –
29 | 9 | CCNC(=O)NCC(=O)N(C)c1ccc(Cl)c(COc2cccn3c(Br)c(C)nc23)c1Cl | AUC [1]: 58900 ng·h/mL; Cmax [3]: 52600 ng/mL; half-life [4]: 30 min; bioavailability [5]: 75%; inhibition in vivo at 1 mg/kg [6]: 57.2%
30 | 10000 | CCc1cn2cccc(OCc3c(Cl)cccc3Cl)c2n1 | –
31 | > 100000 | Cc1nc2c(C(=O)Oc3c(Cl)cccc3Cl)cccn2c1Br | –
32 | 1800 | Cc1nc2c(OCc3c(F)cccc3F)cccn2c1Cl | –
33 | 1700 | Cc1nc2c(OCc3c(Br)cccc3Br)cccn2c1Cl | –
34 | 1600 | CC(=O)N(C)CC(=O)N(C)c1ccc(Cl)c(COc2cccn3c(Br)c(C)nc23)c1Cl | –
35 | > 100000 | Cc1nc2c(/C=C/c3c(Cl)cccc3Cl)cccn2c1Br | –
36 | 1200 | Cc1nc2c(NCc3c(Cl)cccc3Cl)cccn2c1Cl | –
37 | 810 | CC(=O)NCCC(=O)N(C)c1ccc(Cl)c(COc2cccn3c(Br)c(C)nc23)c1Cl | –
38 | 350 | CNC(=O)N(C)c1ccc(Cl)c(COc2cccn3c(Br)c(C)nc23)c1Cl | –
39 | 31000 | CCn1c(C)cc(C#N)c1-c1ccc(COc2cc(C)nc3ccccc23)cc1 | –
40 | 54 | CC(=O)N(C)c1ccc(Cl)c(COc2cccn3c(Br)c(C)nc23)c1Cl | –
41 | > 100000 | Cc1nc2c(NC(=O)c3c(Cl)cccc3Cl)cccn2c1Cl | –
42 | > 100000 | FC(F)(F)c1cn2cccc(OCc3c(Cl)cccc3Cl)c2n1 | –
43 | 1500 | Cc1nc2c(OCc3c(Cl)ccc(N)c3Cl)cccn2c1Br | –
44 | 19 | CCC(=O)NCC(=O)N(C)c1ccc(Cl)c(COc2cccn3c(Br)c(C)nc23)c1Cl | inhibition in vivo at 1 mg/kg [6]: 48.4%
45 | 580 | Cc1nc2c(OCc3c(Cl)ccc(N(C)C(=O)CNS(C)(=O)=O)c3Cl)cccn2c1Br | inhibition in vivo at 1 mg/kg [6]: 48.4%
46 | 26 | CCCNC(=O)NCC(=O)N(C)c1ccc(Cl)c(COc2cccn3c(Br)c(C)nc23)c1Cl | inhibition in vivo at 1 mg/kg [6]: 62.4%
47 | 7.8 | CCCCC(=O)NCC(=O)N(C)c1ccc(Cl)c(COc2cccn3c(Br)c(C)nc23)c1Cl | inhibition in vivo at 1 mg/kg [6]: 29.7%
48 | 46 | CNC(=O)NCC(=O)N(C)c1ccc(Cl)c(COc2cccn3c(Br)c(C)nc23)c1Cl | inhibition in vivo at 1 mg/kg [6]: 41.5%
49 | 16 | CC(=O)NCC(=O)N(C)c1ccc(Cl)c(COc2cccn3c(Br)c(C)nc23)c1Cl.Cl | AUC [1]: 3150 ng·h/mL; Cmax [3]: 3640 ng/mL; half-life [4]: 25.2 min; inhibition in vivo at 1 mg/kg [6]: 62.3%
